Experiments:
[1] = Cytotoxicity against mouse BV2 cells assessed as cell viability at 20 uM after 24 hrs by MTT assay relative to control; type: cell-based, BV-2; details: read-out: Activity
Procedure, shortened: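 BV-2 cells grown in DMEM with 10% heat-inactivated FBS at 37 °C under 5% CO2. Medium switched to 0.5% FBS at 85% confluence before treatment. Viability measured after 24 h compound exposure by colorimetric MTT reduction. Mean ± SD of three individual experiments.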

[2] = test system: BV-2; assay: Inhibition of LPS-induced iNOS expression in mouse BV2 cells at 20 uM pretreated for 15 mins followed by LPS-stimulation after 24 hrs by western blot analysis relative to control; type: functional
Procedure, shortened: (§1)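 BV-2 cells at 80% confluence, serum-free medium for 24 h. Cells given DMSO or compound, then LPS 150 ng/mL for 24 h. Lysate supernatants run on SDS-PAGE, blotted to PVDF, probed with anti-COX-2 or anti-iNOS and HRP secondary, detected by ECL. Protein levels expressed as fold of control. Mean ± SD of three experiments.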

[3] = test system: BV-2; assay: Inhibition of LPS-induced COX-2 expression in mouse BV2 cells at 20 uM pretreated for 15 mins followed by LPS-stimulation after 24 hrs by western blot analysis relative to control; type: functional; procedure, shortened: as §1
[4] = test system: BV-2; assay: Inhibition of LPS-induced iNOS expression in mouse BV2 cells pretreated for 15 mins followed by LPS-stimulation after 24 hrs by western blot analysis; type: functional, cell-based
Procedure, shortened: (§2)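 Western blot in BV-2 microglia after serum-free conditioning for 24 h. Compound given at 2, 5, 10 and 20 μM, then LPS 150 ng/mL for 24 h. iNOS and COX-2 detected by ECL and expressed relative to control. IC50 calculated from the concentration–response data.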

[5] = test system: BV-2; assay: Inhibition of LPS-induced COX-2 expression in mouse BV2 cells pretreated for 15 mins followed by LPS-stimulation after 24 hrs by western blot analysis; type: functional, cell-based; procedure, shortened: as §2
[6] = test system: BV-2; assay: Inhibition of LPS-induced nitric oxide production in mouse BV2 cells pretreated for 30 mins followed by LPS-stimulation after 24 hrs by Griess assay; type: functional, cell-based
Procedure, shortened: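 BV2 cells seeded at 5 × 10^5 per well for 16 h, then moved to phenol red-free DMEM. Cells pretreated 30 min with vehicle or compound (2, 10, 20, 40 μM), then given LPS 150 ng/mL for 24 h. Supernatant nitrate reduced with nitrate reductase and cofactors for 1 h at RT in the dark. Griess A and B added for 20 min, then A550 read. Nitrite obtained by regression against NaNO2 standards, and IC50 derived. Curcumin used as positive control.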

C=C(C=O)[C@@H]1C[C@@]2(C)C(=CC1=O)CCC[C@@H]2C
viability at 24 h, 20 µM [1]: 46.1%

C=C(CO)C1=C[C@@]2(C)C(=CC1=O)CCC[C@@H]2C
fold change (FC) [2]: 3.6
fold change (FC) [3]: 3.7
viability at 24 h, 20 µM [1]: 73.8%

C=C(C=O)[C@@H]1C[C@@]2(C)C(=C[C@H]1O)CCC[C@@H]2C
viability at 24 h, 20 µM [1]: 44.6%

C=C(C)[C@@H]1Cc2cc(C=O)ccc2O1
fold change (FC) [2]: 3
fold change (FC) [3]: 4.2

C=C1CO[C@@H]2C=C3CCC[C@H](C)[C@@]3(C)C[C@@]12O
fold change (FC) [2]: 1.8
fold change (FC) [3]: 2.1
viability at 24 h, 20 µM [1]: 87.7%
IC50 [4]: 8.1 µM
inhibition [4]: Dose-dependent effect
IC50 [5]: 16.6 µM
inhibition [5]: Dose-dependent effect
IC50 [6]: 21.7 µM
inhibition [6]: Dose-dependent effect

CCCCC1OC(=O)c2c(O)cccc21 (configuration not stated)
fold change (FC) [2]: 4.3
fold change (FC) [3]: 6.5

O=C1C[C@H](O)Cc2cc(O)cc(O)c21
fold change (FC) [2]: 2.9
fold change (FC) [3]: 4.9

CC1=C2[C@@H](C=C3CCC[C@H](C)[C@@]3(C)[C@H]2O)OC1=O
fold change (FC) [2]: 3.2
fold change (FC) [3]: 6.4
viability at 24 h, 20 µM [1]: 90.2%

COc1cc(/C=C/C(=O)CC(=O)/C=C/c2ccc(O)c(OC)c2)ccc1O [CURCUMIN]
IC50 [6]: 4.5 µM

CCCCCc1cccc(O)c1CO
fold change (FC) [2]: 3.4
fold change (FC) [3]: 5.6

C=C(C)[C@@H]1Cc2cc(CO)ccc2O1
fold change (FC) [2]: 1.9
fold change (FC) [3]: 2.4
viability at 24 h, 20 µM [1]: 85.9%
IC50 [4]: 11.6 µM
inhibition [4]: Dose-dependent effect
IC50 [5]: 12.7 µM
inhibition [5]: Dose-dependent effect
IC50 [6]: 33.8 µM

CC1=C2[C@@H](C=C3C=CC[C@H](C)[C@@]3(C)[C@H]2O)OC1=O
fold change (FC) [2]: 4.5
fold change (FC) [3]: 4.9
viability at 24 h, 20 µM [1]: 79.3%
